Measured values published in ChEMBL document CHEMBL4043178, “Synthesis and evaluation of analogs of 5'-(((Z)-4-amino-2-butenyl)methylamino)-5'-deoxyadenosine (MDL 73811, or AbeAdo) - An inhibitor of S-adenosylmethionine decarboxylase with antitrypanosomal activity” (Bioorg Med Chem, 2017).

What was measured:
[1] = Inhibition of Trypanosoma brucei AdoMetDC pre-incubated for 30 mins before AdoMet substrate addition by RapidFire-mass spectrometry
[2] = Inhibition of Trypanosoma brucei AdoMetDC without pre-incubation for 30 mins before AdoMet substrate addition by RapidFire-mass spectrometry
Trypanosoma brucei [3] = assay: Antitrypanosomal activity against Trypanosoma brucei Lister 427 bloodstream forms assessed as inhibition of parasite growth incubated for 48 hrs by ATP-bioluminescence cell viability assay; type: functional; conditions: Lister 427, 48 h
Liver [4] = assay: (§1) Half life in human pooled liver microsomes at 1 uM in presence of NADPH by LC/MS/MS method; type: ADME, microsome; conditions: microsomes, 1 µM
Liver [5] = assay: (§2) Half life in mouse pooled liver microsomes at 1 uM in presence of NADPH by LC/MS/MS method; type: ADME, microsome; conditions: microsomes, 1 µM
Trypanosoma brucei [6] = assay: Antitrypanosomal activity against Trypanosoma brucei Lister 427 bloodstream forms assessed as inhibition of parasite growth at 25 uM incubated for 48 hrs by ATP-bioluminescence cell viability assay; type: functional; conditions: Lister 427, 48 h, read-out: GI
Procedure, shortened: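 Bloodstream-form Lister 427 cells grown in HMI-19, seeded at 3000 cells/mL; compound added as 100-fold intermediate dilution, final DMSO 0.1%. After 48 h culture, viability read by CellTiter-Glo ATP-bioluminescence. Tested 0.0038–25 µM in 3-fold steps, triplicate; no-cell and DMSO-only controls (0% and 100% viability) per plate; value is percent inhibition at 25 µM.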

MDCK-MDR1 = assay: Apparent permeability in MDCK2-MDR1 cells at 3 uM incubated for 1 hr in absence of P-glycoprotein inhibitor GF120918 by LC/MS/MS method; type: ADME, cell-based, Canis lupus familiaris; conditions: dog, mdck-mdr1, 1 h
Trypanosoma brucei [7] = assay: Inhibition of Trypanosoma brucei AdoMetDC at 50 uM pre-incubated for 30 mins before AdoMet substrate addition by RapidFire-mass spectrometry
Procedure, shortened: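 Purified T. brucei AdoMetDC/prozyme complex, 50 nM in the enzyme solution, pre-incubated 30 min with compound in DMSO before adding the substrate solution (80 µM AdoMet); Hepes pH 7.7, NaCl, 5 mM putrescine. Reaction 20 min, quenched with 1 M HCl; substrate and product quantified by RapidFire-MS.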

Trypanosoma brucei [8] = assay: Inhibition of Trypanosoma brucei AdoMetDC at 50 uM without pre-incubation for 30 mins before AdoMet substrate addition by RapidFire-mass spectrometry
Procedure, shortened: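 Inhibition without pre-incubation: substrate solution (80 µM AdoMet) added to compound before the enzyme solution (50 nM purified T. brucei AdoMetDC/prozyme); buffer Hepes pH 7.7 with 5 mM putrescine. Reaction ran 20 min, stopped with 1 M HCl, then analysed by RapidFire-MS.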

[9] = as §1; type: ADME, microsome; conditions: pooled liver microsomes
[10] = as §2; type: ADME, microsome; conditions: pooled liver microsomes
[11] = test system: Trypanosoma brucei brucei; assay: Antitrypanosomal activity against Trypanosoma brucei brucei; type: functional
[12] = Inhibition of His-tagged Trypanosoma brucei AdoMetDC expressed in Escherichia coli pre-incubated for 30 mins before AdoMet substrate addition

| SMILES | IC50 [1] | IC50 [2] | EC50 (Trypanosoma brucei [3]) | t1/2 (Liver [4]) | t1/2 (Liver [5]) | inhibition of growth at 25 µM (Trypanosoma brucei [6]) | Papp (MDCK-MDR1) | inhibition (Trypanosoma brucei [7]) | inhibition (Trypanosoma brucei [8]) | half-life at 1 µM [9] | half-life at 1 µM [10] | EC50 [11] | IC50 [12] |
| --- | --- | --- | --- | --- | --- | --- | --- | --- | --- | --- | --- | --- | --- |
| CCCC(=O)NC/C=C\CN(C)C[C@H]1O[C@@H](n2cnc3c(N)ncnc32)[C@H](O)[C@@H]1O | > 50 µM | > 50 µM | > 25 µM | > 1.5 h | > 1.5 h |  |  |  |  |  |  |  |  |
| CNc1ncnc2c1ncn2[C@@H]1O[C@H](CN(C)C/C=C\CN)[C@H]2OC(C)(C)O[C@H]21 | 12 µM | > 50 µM |  | > 1.5 h | > 1.5 h | 37% |  |  |  |  |  |  |  |
| Cc1nc2c(N)ncnc2n1[C@@H]1O[C@H](CN(C/C=C\CNC(=O)OC(C)(C)C)C2CC2)[C@H]2OC(C)(C)O[C@H]21 | 42 µM | > 50 µM | 3 µM | < 0.0417 h | < 0.0417 h |  | 31.2 ×10⁻⁶ cm/s |  |  |  |  |  |  |
| CCOC(=O)NC/C=C\CN(C)C[C@H]1O[C@@H](n2c(C)nc3c(N)ncnc32)[C@H](O)[C@@H]1O |  |  |  | > 1.5 h | > 1.5 h |  |  | 40% | 40% |  |  |  |  |
| Cc1nc2c(N)ncnc2n1[C@@H]1O[C@H](CN(C/C=C\CN)C2CC2)[C@@H](O)[C@H]1O | > 50 µM | > 50 µM | > 3 µM | > 1.5 h | > 1.5 h |  |  |  |  |  |  |  |  |
| CCC(=O)NC/C=C\CN(C)C[C@H]1O[C@@H](n2cnc3c(N)ncnc32)[C@H](OC(C)=O)[C@@H]1OC(C)=O | > 50 µM | > 50 µM | > 25 µM | 1.25 h | 0.0767 h |  |  |  |  |  |  |  |  |
| NC/C=C\CN(CCF)C[C@H]1O[C@@H](n2cnc3c(N)ncnc32)[C@H](O)[C@@H]1O |  | > 50 µM | > 25 µM | > 1.5 h | > 1.5 h |  |  | 36% |  |  |  |  |  |
| CC(=O)NC/C=C\CN(C)C[C@H]1O[C@@H](n2cnc3c(N)ncnc32)[C@H](OC(C)=O)[C@@H]1OC(C)=O | > 50 µM | > 50 µM | > 25 µM | > 1.5 h | 0.11 h |  |  |  |  |  |  |  |  |
| Cc1nc2c(N)ncnc2n1[C@@H]1O[C@H](CN(C/C=C\CN)CCO)[C@H]2OC(C)(C)O[C@H]21 | > 50 µM | > 50 µM | > 25 µM | > 1.5 h | > 1.5 h |  |  |  |  |  |  |  |  |
| CC(=O)Oc1cc(C)cc(C)c1C(C)(C)CC(=O)NC/C=C\CN(C)C[C@H]1O[C@@H](n2cnc3c(N)ncnc32)[C@@H]2OC(C)(C)O[C@@H]21 | > 50 µM |  |  |  |  | 44% |  |  |  | ≤ 2.5 min | ≤ 2.5 min |  |  |
| CN(C/C=C\CN)C[C@H]1O[C@@H](n2cnc3cncnc32)[C@@H]2OC(C)(C)O[C@@H]21 | > 50 µM | > 50 µM | > 25 µM | > 1.5 h | 0.983 h |  |  |  |  |  |  |  |  |
| Cc1nc2c(N)ncnc2n1[C@@H]1O[C@H](CN(C/C=C\CN)C2CC2)[C@H]2OC(C)(C)O[C@H]21 | > 50 µM | > 50 µM | > 3 µM | > 1.5 h | > 1.5 h |  |  |  |  |  |  |  |  |
| CCC(=O)NC/C=C\CN(C)C[C@H]1O[C@@H](n2cnc3c(N)ncnc32)[C@H](O)[C@@H]1O | 25 µM | 19 µM | > 25 µM | > 1.5 h | > 1.5 h |  |  |  |  |  |  |  |  |
| Cc1nc2c(N)ncnc2n1[C@@H]1O[C@H](CN(C)C/C=C\CNC(=O)OCc2ccccc2)[C@@H](O)[C@H]1O |  |  | 2.6 µM | 0.4 h | 0.217 h |  |  | 39% | 17% |  |  |  |  |
| CCOc1ncnc2c1ncn2[C@@H]1O[C@H](CN(C)C/C=C\CN)[C@@H](O)[C@H]1O | 0.6 µM |  | 0.36 µM | > 1.5 h | > 1.5 h |  |  |  | 33% |  |  |  |  |
| CC1(C)O[C@@H]2[C@H](O1)[C@@H](CN(C/C=C\CN)CCF)O[C@H]2n1cnc2c(N)ncnc21 | > 50 µM | > 50 µM | > 25 µM | > 1.5 h | > 1.5 h |  |  |  |  |  |  |  |  |
| CCCCCCCCC(=O)Nc1ncnc2c1ncn2[C@@H]1O[C@H](CN(C)C/C=C\CN)[C@H]2OC(C)(C)O[C@H]21 | 0.85 µM | 48 µM | 0.16 µM | 0.162 h | 0.1 h |  | 1 ×10⁻⁶ cm/s |  |  |  |  |  |  |
| CN(C/C=C\CN)C[C@H]1O[C@@H](n2cnc3c(N)ncnc32)[C@@H]2OC(C)(C)O[C@@H]21 | 3 µM |  | 0.42 µM | > 1.5 h | > 1.5 h |  |  |  | 22% |  |  |  |  |
| CC(C)Nc1ncnc2c1ncn2[C@@H]1O[C@H](CN(C)C/C=C\CN)[C@@H](O)[C@H]1O | 0.11 µM | 7.1 µM | 2.5 µM | > 1.5 h | > 1.5 h |  |  |  |  |  |  |  |  |
| Cc1nc2c(N)ncnc2n1[C@@H]1O[C@H](CN(C)C/C=C\CNC(=O)OC(C)(C)C)[C@H]2OC(C)(C)O[C@H]21 | > 50 µM | > 50 µM | > 25 µM | < 0.0417 h | < 0.0417 h |  | 5.1 ×10⁻⁶ cm/s |  |  |  |  |  |  |
| CN(C/C=C\CN)C[C@H]1O[C@@H](n2cnc3c(N(C)C)ncnc32)[C@H](O)[C@@H]1O | 0.81 µM |  | 10 µM | > 1.5 h | > 1.5 h |  |  |  | 37% |  |  |  |  |
| CCCC(=O)NC/C=C\CN(C)C[C@H]1O[C@@H](n2cnc3c(N)ncnc32)[C@H](OC(C)=O)[C@@H]1OC(C)=O | > 50 µM | > 50 µM | > 25 µM | 0.85 h | 0.05 h |  |  |  |  |  |  |  |  |
| CC(=O)NC/C=C\CN(C)C[C@H]1O[C@@H](n2cnc3c(N)ncnc32)[C@H](O)[C@@H]1O | 18 µM | 13 µM | > 25 µM | > 1.5 h | > 1.5 h |  |  |  |  |  |  |  |  |
| Cc1nc2c(N)ncnc2n1[C@@H]1O[C@H](CN(C)C/C=C\CN)[C@@H](O)[C@H]1O | 0.021 µM | 0.23 µM | 0.0018 µM | > 1.5 h | > 1.5 h |  |  |  |  |  |  | 0.0018 µM | 0.021 µM |
| Cc1nc2c(N)ncnc2n1[C@@H]1O[C@H](CN(C)C/C=C\CNC(=O)OC(C)C)[C@@H](O)[C@H]1O | > 50 µM | > 50 µM |  | > 1.5 h | > 1.5 h | 35% |  |  |  |  |  |  |  |
| CN(C/C=C\CN)C[C@H]1O[C@@H](n2cnc3c(N)ncnc32)[C@H](O)[C@@H]1O | 0.041 µM | 2.4 µM | 0.01 µM | > 1.5 h | > 1.5 h |  |  |  |  |  |  | 0.01 µM | 0.041 µM |
| CNc1ncnc2c1ncn2[C@@H]1O[C@H](CN(C)C/C=C\CN)[C@@H](O)[C@H]1O | 0.17 µM | 14 µM | 0.37 µM | > 1.5 h | > 1.5 h |  |  |  |  |  |  |  |  |
